For 3 compounds, IC50 and MIC results are on record in ChEMBL document CHEMBL4477192, “Laxitextines A and B, Cyathane Xylosides from the Tropical Fungus Laxitextum incrustatum” (J Nat Prod, 2016).

Values after ≈ are worked out from the molar mass of the structure shown. Active and inactive are the calls of the source. No cut-off for these calls is given here.

In assay [1] the test system is MCF7. The assay is described as follows: Antiproliferative activity against human MCF7 cells after 5 days by MTT assay. The class given is functional, cell-based. Particulars: MCF7, 120 h. A digest of the protocol:
(§1)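 Serial dilution in 96-well tissue-culture plates starting from 3.0 μL of 1 mg/mL stock. L929 grown in DMEM; MCF-7 and A431 in RPMI; each with 10% FBS. Incubation at 37 °C under 5% CO2 for 5 days. Methanol as negative control, epothilone A as positive control. IC50 in μM.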
A general note: Formazan colour is commonly taken as a measure of viable cells.

For assay [2], the system named is Staphylococcus aureus. The assay is described as follows: Antimicrobial activity against Staphylococcus aureus DSM 346 at 20 uL of 1 mg/ml compound solution after 24 to 48 hrs by serial dilution method. In kind it is functional.
The test system of assay [3] is Staphylococcus aureus. The assay is described as follows: Antimicrobial activity against Methicillin-resistant Staphylococcus aureus DSM 1182 at 20 uL of 1 mg/ml compound solution after 24 to 48 hrs by serial dilution method. The class given is functional.
Assay [4] concerns HUVEC. The assay is described as follows: Antiproliferative activity against HUVEC after 5 days by MTT assay. The class given is functional, cell-based. Particulars: Homo sapiens, 120 h.
The test system of assay [5] is Bacillus subtilis. The assay is described as follows: Antimicrobial activity against Bacillus subtilis DSM 10 after 24 to 48 hrs by serial dilution method. In kind it is functional.
Assay [6] deals with L929. The assay is described as follows: Antiproliferative activity against mouse L929 cells after 5 days by MTT assay. In kind it is functional, cell-based. To be noted: L929, 120 h. A digest of the protocol: as §1
Assay [7] deals with A-431. The assay is described as follows: Antiproliferative activity against human A431 cells after 5 days by MTT assay. In kind it is functional, cell-based. To be noted: A-431, 120 h. In a few lines: as §1
For assay [8], the system named is Staphylococcus aureus. To be noted: DSM 1182.
Assay [9] has as its system Staphylococcus aureus. The assay is described as follows: Antimicrobial activity against Staphylococcus aureus DSM 346 at 2 uL of 1 mg/ml compound solution after 24 to 48 hrs by serial dilution method. The class given is functional.
For assay [10], the system named is Staphylococcus aureus. The assay is described as follows: microbe, parasite or virus in culture. To be noted: DSM 1182.

By IC50 is commonly meant the point on the concentration scale where inhibition reaches its midpoint. Consider `CC(C)C1=C2[C@H]3CC[C@@H]4CO[C@@]5(O)[C@H](O)CO[C@H]6O[C@@H]([C@@H]4[C@]65O)[C@]3(C)CC[C@@]2(C)CC1`, for which the IC50 amounted to 2.3 µM in assay [1], 4.8 µM in [4], 17.3 µM in assay [6] and 5.8 µM in assay [7]. For the same compound, the MIC came out at 17.9 µM in [2], 17.9 µM (≈ 7.78 µg/mL) in [3], 76.7 µM (≈ 33.3 µg/mL) in [5] and 6.6 µg/mL (≈ 15.2 µM) in assay [9]. The MIC result in assay [8] is “inactive”.

Turning to `CC(C)C1=C2[C@H]3CC[C@@H]4[C@@H]5O[C@]6(O)[C@@]7(O)[C@@H](OC[C@]6(O)O5)O[C@@H]([C@@H]47)[C@]3(C)CC[C@@]2(C)CC1`, the IC50 was 2 µM in [1], 3.6 µM in assay [4], 16.1 µM in assay [6] and 4.9 µM in assay [7]. For the same compound, the values for the MIC in assay [2], in [3] and in assay [5] were 15.7 µg/mL, 140 µM (≈ 62.8 µg/mL) and 37.4 µM (≈ 16.8 µg/mL), respectively. In addition, the MIC entry in assay [8] and in assay [9] was “inactive” in each case.

Compound `CN[C@H](CC(C)C)C(=O)N[C@H]1C(=O)N[C@@H](CC(N)=O)C(=O)N[C@H]2C(=O)N[C@H]3C(=O)N[C@H](C(=O)N[C@H](C(=O)O)c4cc(O)cc(O)c4-c4cc3ccc4O)[C@H](O)c3ccc(c(Cl)c3)Oc3cc2cc(c3O[C@@H]2O[C@H](CO)[C@@H](O)[C@H](O)[C@H]2O[C@H]2C[C@](C)(N)[C@H](O)[C@H](C)O2)Oc2ccc(cc2Cl)[C@H]1O` [VANCOMYCIN] yielded an MIC in assay [10] of 1.6 µg/mL (≈ 1.1 µM).
